Experiments:
[1] = molecular target: T1, Signal transducer and activator of transcription 3 (Homo sapiens, UniProt P40763); test: Inhibition of IL-6 induced STAT3 transcriptional activity in human HepG2 cells incubated for 1 hr followed by stimulation with IL-6 for 5.5 hrs by luciferase reporter gene assay; format: cell-based
In short: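 STAT3-dependent luciferase reporter assay in HepG2 cells with IL-6 stimulation; IC50 given as mean ± SD of at least three independent experiments.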

HEL = test: Antiproliferative activity against human HEL cells harboring JAK2 V617F mutant assessed as inhibition of cell growth incubated for 72 hrs by MTT assay; format: functional, cell-based
In short: (§1)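 MTT proliferation assay; MDA-MB-468 grown in DMEM/F-12 and HEL in high-glucose DMEM, each with 10% FBS and penicillin/streptomycin, at 37 °C under 5% CO₂. IC50 given as mean ± SD of at least three independent experiments.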

MDA-MB-468 = test: Antiproliferative activity against human MDA-MB-468 cells overexpressing STAT3 assessed as inhibition of cell growth incubated for 72 hrs by MTT assay; format: functional, cell-based; conditions: MDA-MB-468, 72 h; in short: as §1
MDA-MB-453 = test: Antiproliferative activity against human MDA-MB-453 cells expressing low levels of STAT3 assessed as inhibition of cell growth incubated for 72 hrs by MTT assay; format: functional, cell-based; conditions: MDA-MB-453, 72 h
In short: (§2)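 MTT proliferation assay on MCF-7 and MDA-MB-453 cells; IC50 given as mean ± SD of at least two independent experiments.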

MCF7 = test: Antiproliferative activity against human MCF7 cells expressing low levels of STAT3 assessed as inhibition of cell growth incubated for 72 hrs by MTT assay; format: functional, cell-based; conditions: MCF7, 72 h; in short: as §2
[2] = molecular target: T1, Signal transducer and activator of transcription 3; test: Binding affinity to His-tagged STAT3-SH2 domain (127 to 722 residues) (unknown origin) by surface plasmon resonance analysis
In short: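 SPR on a Biacore T200 with STAT3 SH2 domain. Analytes were run as concentration series, and KD was taken as the equilibrium constant.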

[3] = molecular target: T1, Signal transducer and activator of transcription 3; test: Displacement of 5'-FAM-GpYLPQTV-NH2 from His-tagged STAT3-SH2 domain (127 to 722 residues) (unknown origin) assessed as binding rate at 100 uM […] by fluorescence polarization assay; conditions: time 90.0 min
[4] = molecular target: T1, Signal transducer and activator of transcription 3; test: Displacement of 5'-FAM-GpYLPQTV-NH2 from His-tagged STAT3-SH2 domain (127 to 722 residues) (unknown origin) assessed as binding rate at 50 uM […] by fluorescence polarization assay; conditions: time 90.0 min
[5] = molecular target: T1, Signal transducer and activator of transcription 3; test: Displacement of 5'-FAM-GpYLPQTV-NH2 from His-tagged STAT3-SH2 domain (127 to 722 residues) (unknown origin) assessed as binding rate at 20 uM […] by fluorescence polarization assay; conditions: time 90.0 min

T1 sequence (P40763 whole entry): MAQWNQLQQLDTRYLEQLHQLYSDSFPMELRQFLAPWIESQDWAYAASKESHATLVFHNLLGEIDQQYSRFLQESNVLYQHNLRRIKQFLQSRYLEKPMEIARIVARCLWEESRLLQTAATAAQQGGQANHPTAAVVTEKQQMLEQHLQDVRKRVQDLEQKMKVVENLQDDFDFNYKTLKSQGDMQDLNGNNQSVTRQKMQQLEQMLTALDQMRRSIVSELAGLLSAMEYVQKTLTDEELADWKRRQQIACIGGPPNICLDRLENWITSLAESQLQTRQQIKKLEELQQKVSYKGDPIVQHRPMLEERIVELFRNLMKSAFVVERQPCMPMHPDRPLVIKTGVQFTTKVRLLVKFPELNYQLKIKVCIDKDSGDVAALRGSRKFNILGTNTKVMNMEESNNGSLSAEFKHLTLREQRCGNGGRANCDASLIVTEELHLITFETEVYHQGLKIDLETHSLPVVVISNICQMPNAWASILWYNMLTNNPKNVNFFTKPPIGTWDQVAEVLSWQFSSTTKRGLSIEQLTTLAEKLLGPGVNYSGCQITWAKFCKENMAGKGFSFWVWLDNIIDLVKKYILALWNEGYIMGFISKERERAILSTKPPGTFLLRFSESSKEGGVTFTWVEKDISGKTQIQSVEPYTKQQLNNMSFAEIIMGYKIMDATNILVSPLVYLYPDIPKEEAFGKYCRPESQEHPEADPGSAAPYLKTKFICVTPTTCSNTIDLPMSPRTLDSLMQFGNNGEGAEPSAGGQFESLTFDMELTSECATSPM

SMILES	IC50 [1] [nM]	IC50 (HEL) [nM]	IC50 (MDA-MB-468) [nM]	also measured
CCCC(C)Oc1ccc(C(=O)Nc2ccc3nc(SCC(=O)N[C@@H](C)c4ccccc4)sc3c2)cc1C (stereo partly drawn)	950	> 10000	730	–
CCCC(C)Oc1ccc(C(=O)Nc2ccc3nc(SCC(=O)N[C@@H](C)c4ccccc4)sc3c2)cc1C(F)(F)F (stereo partly drawn)	> 10000	–	–	–
CCC[C@H](C)Oc1ccc(C(=O)Nc2ccc3nc(SCC(=O)N[C@@H](C)c4ccccc4)sc3c2)cc1C	1200	–	–	–
CCC[C@@H](C)Oc1ccc(C(=O)Nc2ccc3nc(SCC(=O)N[C@@H](C)c4ccccc4)sc3c2)cc1C	900	–	–	–
CCCC(C)Oc1ccc(C(=O)Nc2ccc3nc(SCC(=O)N[C@@H](C)c4ccccc4)sc3c2)cc1F (stereo partly drawn)	> 10000	–	–	–
COc1ccc([C@H](C)NC(=O)CSc2nc3ccc(NC(=O)c4ccc(OCCN(C)C)c(C)c4OC)cc3s2)cc1	520	4980	6570	–
N#CC[C@H](C1CCCC1)n1cc(-c2ncnc3[nH]ccc23)cn1 [RUXOLITINIB]	–	1400	> 20000	–
CCCc1cc(C(=O)Nc2ccc3nc(SCC(=O)N[C@@H](C)c4ccccc4)sc3c2)ccc1OC(C)CCC (stereo partly drawn)	> 10000	–	–	–
Cc1cc(Nc2nc(N[C@@H](C)c3ncc(F)cn3)ncc2Cl)[nH]n1 [AZD-1480]	–	730	5870	–
CCCC(C)Oc1ccc(C(=O)Nc2ccc3nc(SCC(=O)N[C@@H](C)c4ccc(O)cc4)sc3c2)c(OC)c1C (stereo partly drawn)	200	680	700	–
CCCC(C)Oc1ccc(C(=O)Nc2ccc3nc(SCC(=O)N[C@@H](C)c4ccccc4)sc3c2)c(F)c1F (stereo partly drawn)	> 10000	–	–	–
COc1ccc([C@H](C)NC(=O)COc2nc3ccc(NC(=O)c4ccc(OC)c(C)c4OC)cc3s2)cc1	8860	–	–	–
O=[N+]([O-])c1ccc2c(c1)S(=O)(=O)C=C2	–	1590	–	IC50 (MDA-MB-453): 4400 nM; IC50 (MCF7): 1700 nM; Kd [2]: 1530 nM; Activity [3]: 95%; Activity [4]: 71.1%; Activity [5]: 62.3%
CCCC(C)Oc1ccc(C(=O)Nc2ccc3nc(SCC(=O)N[C@@H](C)c4ccccc4)sc3c2)c(Cl)c1 (stereo partly drawn)	1340	–	–	–
CCCC(C)Oc1ccc(C(=O)Nc2ccc3nc(SCC(=O)N[C@@H](C)c4cccc(OC)c4)sc3c2)c(OC)c1C (stereo partly drawn)	270	870	500	–
NS(=O)(=O)c1cccc2c1C(=O)c1cccc(O)c1C2=O	98	1460	730	–
CCCC(C)Oc1ccc(C(=O)Nc2ccc3nc(SCC(=O)N[C@@H](C)c4ccccc4O)sc3c2)c(OC)c1C (stereo partly drawn)	170	970	590	–
COCCOc1ccc(C(=O)Nc2ccc3nc(SCC(=O)N[C@@H](C)c4ccc(OC)cc4)sc3c2)c(OC)c1C	260	1440	1160	–

SMILES	IC50 [1] [nM]	IC50 (HEL) [nM]	IC50 (MDA-MB-468) [nM]	also measured
COc1ccc([C@H](C)NC(=O)CSc2nc3ccc(NC(=O)c4ccc(OCCN5CCCC5)c(C)c4OC)cc3s2)cc1	1030	10400	3360	–
COc1ccc([C@H](C)NC(=O)CNc2nc3ccc(NC(=O)c4ccc(OC)c(C)c4OC)cc3s2)cc1	1490	–	–	–
COc1ccc([C@H](C)NC(=O)CSc2nc3ccc(NC(=O)c4ccc(OCCN5CCOCC5)c(C)c4OC)cc3s2)cc1	240	3380	1770	–
CCCC(C)Oc1ccc(C(=O)Nc2ccc3nc(SCC(=O)N[C@@H](C)c4ccccc4)sc3c2)cc1C#N (stereo partly drawn)	> 10000	–	–	–
CCCC(C)Oc1ccc(C(=O)Nc2ccc3nc(SCC(=O)N[C@@H](C)c4ccccc4)sc3c2)cc1CC (stereo partly drawn)	> 10000	–	–	–
CCCC(C)Oc1ccc(C(=O)Nc2ccc3nc(SCC(=O)N[C@@H](C)c4ccccc4)sc3c2)cc1Cl (stereo partly drawn)	> 10000	–	–	–
CCCC(C)Oc1ccc(C(=O)Nc2ccc3nc(SCC(=O)N[C@@H](C)c4ccccc4)sc3c2)cc1Br (stereo partly drawn)	2150	–	–	–
CCCC(C)Oc1ccc(C(=O)Nc2ccc3nc(SCC(=O)N[C@@H](C)c4ccccc4)sc3c2)c(F)c1 (stereo partly drawn)	> 10000	–	–	–
CCCC(C)Oc1ccc(C(=O)Nc2ccc3nc(SCC(=O)N[C@@H](C)c4ccccc4)sc3c2)c(C)c1C (stereo partly drawn)	460	930	810	–
CCCC(C)Oc1ccc(C(=O)Nc2ccc3nc(SCC(=O)N[C@@H](C)c4ccccc4)sc3c2)cc1OC (stereo partly drawn)	1420	–	–	–
CCCC(C)Oc1ccc(C(=O)Nc2ccc3nc(SCC(=O)N[C@@H](C)c4ccccc4)sc3c2)c(C)c1 (stereo partly drawn)	2720	–	–	–
CCCC(C)Oc1ccc(C(=O)Nc2ccc3nc(SCC(=O)N[C@@H](C)c4ccccc4)sc3c2)cc1 (stereo partly drawn)	–	> 10000	2210	IC50 ([1]; hepg2): 1600 nM
COc1ccc([C@H](C)NC(=O)CSc2nc3ccc(NC(=O)c4ccc(OCC(C)C)c(C)c4OC)cc3s2)cc1	200	2050	2020	–
COc1ccc([C@H](C)NC(=O)CSc2nc3ccc(NC(=O)c4ccc(OC(C)C)c(C)c4OC)cc3s2)cc1	220	1290	1810	–
CCCC(C)Oc1ccc(C(=O)Nc2ccc3nc(SCC(=O)N[C@@H](C)c4ccccc4)sc3c2)c(OC)c1 (stereo partly drawn)	2200	–	–	–
COc1ccc([C@H](C)NC(=O)CSc2nc3ccc(NC(=O)c4ccc(OC)c(C)c4OC)cc3s2)cc1	120	1340	2050	–
CCCC(C)Oc1ccc(C(=O)Nc2ccc3nc(SCC(=O)N[C@@H](C)c4cccc(O)c4)sc3c2)c(OC)c1C (stereo partly drawn)	150	620	2240	–

Reference: ChEMBL document CHEMBL4813976, “Rational drug design of benzothiazole-based derivatives as potent signal transducer and activator of transcription 3 (STAT3) signaling pathway inhibitors” (Eur J Med Chem, 2021)
